Test results: ChEMBL document CHEMBL1154842, “Synthesis, radiolabeling, and biological evaluation of (R)- and (S)-2-amino-3-[(18)F]fluoro-2-methylpropanoic acid (FAMP) and (R)- and (S)-3-[(18)F]fluoro-2-methyl-2-N-(methylamino)propanoic acid (NMeFAMP) as potential PET radioligands for imaging brain tumors” (J Med Chem, 2010)

Tests used:
Kidney [1] = test: Biodistribution in kidney of Fischer 344 rat bearing rat 9L cells at 20 uCi, iv after 120 mins; type: ADME, organism-based; details: in vivo, 2 h
Summary of the method: (§1)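 Male Fischer 344 rats (200–250 g) carrying intracranial 9L gliosarcoma (5×10^4 cells implanted stereotactically, 10–12 days growth), under ketamine:xylazine anaesthesia. About 20 μCi tracer in 0.5 mL sterile saline given via tail-vein catheter. Groups of 4–5 were killed by intracardiac KCl at 15 (NMeFAMP only), 30, 60 or 120 min. Tissues were weighed and gamma-counted, decay-corrected, and reported as %ID/g, mean ± SD.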

Bone [2] = test: Biodistribution in bone of Fischer 344 rat bearing rat 9L cells at 20 uCi, iv after 15 mins; type: ADME, organism-based, Bone element; details: in vivo, 0.25 h; summary of the method: as §1
Kidney [3] = test: Biodistribution in kidney of Fischer 344 rat bearing rat 9L cells at 20 uCi, iv after 15 mins; type: ADME, organism-based; details: in vivo, 0.25 h; summary of the method: as §1
Pancreas [4] = test: Biodistribution in pancreas of Fischer 344 rat bearing rat 9L cells at 20 uCi, iv after 30 mins; type: ADME, organism-based; details: in vivo, 0.5 h; summary of the method: as §1
Heart [5] = test: Biodistribution in heart of Fischer 344 rat bearing rat 9L cells at 20 uCi, iv after 120 mins; type: ADME, organism-based; details: in vivo, 2 h; summary of the method: as §1
Liver [6] = test: Biodistribution in liver of Fischer 344 rat bearing rat 9L cells at 20 uCi, iv after 60 mins; type: ADME, organism-based; details: in vivo, 1 h; summary of the method: as §1
Blood [7] = test: Biodistribution in blood of Fischer 344 rat bearing rat 9L cells at 20 uCi, iv after 15 mins; type: ADME, organism-based; details: in vivo, 0.25 h; summary of the method: as §1
Spleen [8] = test: Biodistribution in spleen of Fischer 344 rat bearing rat 9L cells at 20 uCi, iv after 30 mins; type: ADME, organism-based; details: in vivo, 0.5 h; summary of the method: as §1
Muscle tissue [9] = test: Biodistribution in muscle of Fischer 344 rat bearing rat 9L cells at 20 uCi, iv after 120 mins; type: ADME, organism-based; details: in vivo, 2 h; summary of the method: as §1
Brain [10] = test: Biodistribution in brain of Fischer 344 rat bearing rat 9L cells at 20 uCi, iv after 15 mins; type: ADME, organism-based; details: in vivo, 0.25 h; summary of the method: as §1
Liver [11] = test: Biodistribution in liver of Fischer 344 rat bearing rat 9L cells at 20 uCi, iv after 30 mins; type: ADME, organism-based; details: in vivo, 0.5 h; summary of the method: as §1
Liver [12] = test: Biodistribution in liver of Fischer 344 rat bearing rat 9L cells at 20 uCi, iv after 15 mins; type: ADME, organism-based; details: in vivo, 0.25 h; summary of the method: as §1
Lung [13] = test: Biodistribution in lung of Fischer 344 rat bearing rat 9L cells at 20 uCi, iv after 120 mins; type: ADME, organism-based; details: in vivo, 2 h; summary of the method: as §1
Pancreas [14] = test: Biodistribution in pancreas of Fischer 344 rat bearing rat 9L cells at 20 uCi, iv after 15 mins; type: ADME, organism-based; details: in vivo, 0.25 h; summary of the method: as §1
Blood [15] = test: Biodistribution in blood of Fischer 344 rat bearing rat 9L cells at 20 uCi, iv after 120 mins; type: ADME, organism-based; details: in vivo, 2 h; summary of the method: as §1
Kidney [16] = test: Biodistribution in kidney of Fischer 344 rat bearing rat 9L cells at 20 uCi, iv after 60 mins; type: ADME, organism-based; details: in vivo, 1 h; summary of the method: as §1
[17] = rat, in vivo, iv, 1 h
[18] = Biodistribution in testis of Fischer 344 rat bearing rat 9L cells at 20 uCi, iv after 60 mins; type: ADME, organism-based; details: in vivo, 1 h; summary of the method: as §1
Brain [19] = test: Biodistribution in brain of Fischer 344 rat bearing rat 9L cells at 20 uCi, iv after 15 mins; details: in vivo
Bone [20] = test: Biodistribution in bone of Fischer 344 rat bearing rat 9L cells at 20 uCi, iv after 30 mins; type: ADME, organism-based, Bone element; details: in vivo, 0.5 h; summary of the method: as §1
Pancreas [21] = test: Biodistribution in pancreas of Fischer 344 rat bearing rat 9L cells at 20 uCi, iv after 60 mins; type: ADME, organism-based; details: in vivo, 1 h; summary of the method: as §1
Pancreas [22] = test: Biodistribution in pancreas of Fischer 344 rat bearing rat 9L cells at 20 uCi, iv after 120 mins; type: ADME, organism-based; details: in vivo, 2 h; summary of the method: as §1
Bone [23] = test: Biodistribution in bone of Fischer 344 rat bearing rat 9L cells at 20 uCi, iv after 120 mins; type: ADME, organism-based, Bone element; details: in vivo, 2 h; summary of the method: as §1
[24] = Biodistribution in testis of Fischer 344 rat bearing rat 9L cells at 20 uCi, iv after 120 mins; type: ADME, organism-based; details: in vivo, 2 h; summary of the method: as §1
Heart [25] = test: Biodistribution in heart of Fischer 344 rat bearing rat 9L cells at 20 uCi, iv after 15 mins; type: ADME, organism-based; details: in vivo, 0.25 h; summary of the method: as §1
Liver [26] = test: Biodistribution in liver of Fischer 344 rat bearing rat 9L cells at 20 uCi, iv after 120 mins; type: ADME, organism-based; details: in vivo, 2 h; summary of the method: as §1
Heart [27] = test: Biodistribution in heart of Fischer 344 rat bearing rat 9L cells at 20 uCi, iv after 60 mins; type: ADME, organism-based; details: in vivo, 1 h; summary of the method: as §1
Bone [28] = test: Biodistribution in bone of Fischer 344 rat bearing rat 9L cells at 20 uCi, iv after 60 mins; type: ADME, organism-based, Bone element; details: in vivo, 1 h; summary of the method: as §1
Blood [29] = test: Biodistribution in blood of Fischer 344 rat bearing rat 9L cells at 20 uCi, iv after 30 mins; type: ADME, organism-based; details: in vivo, 0.5 h; summary of the method: as §1
[30] = Biodistribution in testis of Fischer 344 rat bearing rat 9L cells at 20 uCi, iv after 15 mins; type: ADME, organism-based; details: in vivo, 0.25 h; summary of the method: as §1
Kidney [31] = test: Biodistribution in kidney of Fischer 344 rat bearing rat 9L cells at 20 uCi, iv after 30 mins; type: ADME, organism-based; details: in vivo, 0.5 h; summary of the method: as §1
Muscle tissue [32] = test: Biodistribution in muscle of Fischer 344 rat bearing rat 9L cells at 20 uCi, iv after 60 mins; type: ADME, organism-based; details: in vivo, 1 h; summary of the method: as §1
Heart [33] = test: Biodistribution in heart of Fischer 344 rat bearing rat 9L cells at 20 uCi, iv after 30 mins; type: ADME, organism-based; details: in vivo, 0.5 h; summary of the method: as §1
Lung [34] = test: Biodistribution in lung of Fischer 344 rat bearing rat 9L cells at 20 uCi, iv after 30 mins; type: ADME, organism-based; details: in vivo, 0.5 h; summary of the method: as §1
[35] = rat, in vivo, iv, 1 h; remark: listed apart in the source
[36] = Ratio of drug level from tumor to brain of Fischer 344 rat bearing rat 9L cells at 20 uCi, iv after 120 mins; type: ADME, organism-based; details: in vivo, 2 h
Spleen [37] = test: Biodistribution in spleen of Fischer 344 rat bearing rat 9L cells at 20 uCi, iv after 120 mins; type: ADME, organism-based; details: in vivo, 2 h; summary of the method: as §1
[38] = Biodistribution in tumor of Fischer 344 rat bearing rat 9L cells at 20 uCi, iv after 30 mins; type: ADME, organism-based, Neoplasm; details: in vivo, 0.5 h; summary of the method: as §1
Lung [39] = test: Biodistribution in lung of Fischer 344 rat bearing rat 9L cells at 20 uCi, iv after 60 mins; type: ADME, organism-based; details: in vivo, 1 h; summary of the method: as §1
Muscle tissue [40] = test: Biodistribution in muscle of Fischer 344 rat bearing rat 9L cells at 20 uCi, iv after 30 mins; type: ADME, organism-based; details: in vivo, 0.5 h; summary of the method: as §1
Muscle tissue [41] = test: Biodistribution in muscle of Fischer 344 rat bearing rat 9L cells at 20 uCi, iv after 15 mins; type: ADME, organism-based; details: in vivo, 0.25 h; summary of the method: as §1
Brain [42] = test: Biodistribution in brain of Fischer 344 rat bearing rat 9L cells at 20 uCi, iv after 30 mins; type: ADME, organism-based; details: in vivo, 0.5 h; summary of the method: as §1
Spleen [43] = test: Biodistribution in spleen of Fischer 344 rat bearing rat 9L cells at 20 uCi, iv after 15 mins; type: ADME, organism-based; details: in vivo, 0.25 h; summary of the method: as §1
[44] = Ratio of drug level from tumor to brain of Fischer 344 rat bearing rat 9L cells at 20 uCi, iv after 60 mins; details: in vivo, 1 h
[45] = Biodistribution in testis of Fischer 344 rat bearing rat 9L cells at 20 uCi, iv after 30 mins; type: ADME, organism-based; details: in vivo, 0.5 h; summary of the method: as §1
Spleen [46] = test: Biodistribution in spleen of Fischer 344 rat bearing rat 9L cells at 20 uCi, iv after 60 mins; type: ADME, organism-based; details: in vivo, 1 h; summary of the method: as §1
Lung [47] = test: Biodistribution in lung of Fischer 344 rat bearing rat 9L cells at 20 uCi, iv after 15 mins; type: ADME, organism-based; details: in vivo, 0.25 h; summary of the method: as §1
Blood [48] = test: Biodistribution in blood of Fischer 344 rat bearing rat 9L cells at 20 uCi, iv after 60 mins; type: ADME, organism-based; details: in vivo, 1 h; summary of the method: as §1

Which results are given for `CN[C@](C)(C[18F])C(=O)O.Cl`?
Drug uptake (Kidney [1]): 2.22 % ID/g; Drug uptake (Bone [2]): 0.46 % ID/g; Drug uptake (Kidney [3]): 11.58 % ID/g; Drug uptake (Pancreas [4]): 3.4 % ID/g; Drug uptake (Heart [5]): 0.21 % ID/g; Drug uptake (Liver [6]): 0.88 % ID/g; Drug uptake (Blood [7]): 0.54 % ID/g; Drug uptake (Spleen [8]): 0.51 % ID/g; Drug uptake (Muscle tissue [9]): 0.22 % ID/g; Drug uptake (Brain [10]): 0.06 % ID/g; Drug uptake (Liver [11]): 0.71 % ID/g; Drug uptake (Liver [12]): 0.83 % ID/g; Drug uptake (Lung [13]): 0.42 % ID/g; Drug uptake (Pancreas [14]): 3.52 % ID/g; Drug uptake (Blood [15]): 0.14 % ID/g; Drug uptake (Kidney [16]): 5.18 % ID/g; Drug uptake [17]: 0.05 % ID/g; Drug uptake [18]: 0.13 % ID/g; Ratio (Brain [19]): 20.4; Drug uptake (Bone [20]): 0.32 % ID/g; Drug uptake (Pancreas [21]): 4.34 % ID/g; Drug uptake (Pancreas [22]): 3.78 % ID/g; Drug uptake (Bone [23]): 0.25 % ID/g; Drug uptake [24]: 0.08 % ID/g; Drug uptake (Heart [25]): 0.32 % ID/g; Drug uptake (Liver [26]): 0.6 % ID/g; Drug uptake (Heart [27]): 0.31 % ID/g; Drug uptake (Bone [28]): 0.37 % ID/g; Drug uptake (Blood [29]): 0.31 % ID/g; Drug uptake [30]: 0.19 % ID/g; Drug uptake (Kidney [31]): 9.48 % ID/g; Drug uptake (Muscle tissue [32]): 0.24 % ID/g; Drug uptake (Heart [33]): 0.3 % ID/g; Drug uptake (Lung [34]): 0.87 % ID/g; Drug uptake [35]: 1.46 % ID/g; Ratio [36]: 35.4; Drug uptake (Spleen [37]): 0.49 % ID/g; Ratio [38]: 30.2; Drug uptake (Lung [39]): 0.5 % ID/g; Drug uptake (Muscle tissue [40]): 0.26 % ID/g; Drug uptake (Muscle tissue [41]): 0.25 % ID/g; Drug uptake (Brain [42]): 0.06 % ID/g; Drug uptake (Spleen [43]): 0.57 % ID/g; Ratio [44]: 28.7; Drug uptake [45]: 0.13 % ID/g; Drug uptake (Spleen [46]): 0.53 % ID/g; Drug uptake (Lung [47]): 0.86 % ID/g; Drug uptake (Blood [48]): 0.24 % ID/g
